By AUC is commonly meant the area under the concentration-time curve, a measure of exposure. A low value points to low exposure. The term Cmax denotes the maximum level reached in the sampled fluid or tissue. For orientation: logD means the decadic logarithm of the distribution of all forms, ionised or not, between an organic phase and buffer at a given pH. A low value points to a more hydrophilic compound. Usually pKa stands for the negative logarithm of the acid dissociation constant. The low end stands for a stronger acid or weaker base, the high end for a weaker acid or stronger base.

The values that follow come from ChEMBL document CHEMBL3627702, “Navigating CYP1A Induction and Arylhydrocarbon Receptor Agonism in Drug Discovery. A Case History with S1P1 Agonists” (J Med Chem, 2015).

For data set [1], the system named is CYP1A2. The data set can be described thus: Induction of CYP1A2 mRNA expression in Sprague-Dawley rat hepatic microsomes at 25 mg/kg, po QD for 4 days relative to control. In kind it is ADME, organism-based, Liver. To be noted: read-out: FC.
In data set [2] the test system is Rattus norvegicus. Kind of data set: Dose normalized AUC in Sprague-Dawley rat at 25 mg/kg, po QD measured on day 4. In kind it is ADME, organism-based. To be noted: in vivo. In short, it runs like this: (§1)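 Male CD rats (226−325 g), n = 3, given the compound once daily by oral gavage for 4 days. Vehicle was 1% (w/v) methylcellulose aq suspension at 3−6 mg/mL, dosed at 5 mL/kg (target 15−30 mg/kg). Tail vein blood was taken on days 1 and 4 up to 24 h postdose. Blood was diluted 1:1 with water, extracted by acetonitrile protein precipitation and analysed by LC−MS/MS against calibration standards in diluted blood.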

Data set [3] in a line: AUC in Sprague-Dawley rat at 25 mg/kg, po QD measured on day 4. In kind it is ADME, organism-based. To be noted: in vivo. In short, it runs like this: as §1
Data set [4] concerns Rattus norvegicus. Kind of data set: Dose normalized AUC in Sprague-Dawley rat at 25 mg/kg, po QD measured on day 1. Format: ADME, organism-based. To be noted: in vivo. In short, it runs like this: as §1
The nature of data set [5]: Cmax in Sprague-Dawley rat at 25 mg/kg, po QD measured on day 1. In kind it is ADME, organism-based. On the set-up: dose 25 mg/kg, route oral. To be noted: in vivo. In short, it runs like this: as §1
Data set [6] has as its system CYP1A1. Kind of data set: Induction of CYP1A1 mRNA expression in Sprague-Dawley rat hepatic microsomes at 25 mg/kg, po QD for 4 days relative to control. In kind it is ADME, organism-based, Liver. To be noted: read-out: FC. In short, it runs like this:
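Male CD rats (226–325 g, n = 3) were dosed by oral gavage once daily for 4 days as a 1% w/v aqueous methylcellulose suspension (3–6 mg/mL, 5 mL/kg). At the end of the study, a left lateral liver lobe section was placed in RNALater and homogenised in TRIzol. RNA was purified, DNase-treated and converted to cDNA, and Cyp1a1 was read on low-density TaqMan arrays.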

Data set [7] is described as follows: Lipophilicity, log D of the compound at pH 7.4. Format: physicochemical. The note with it: buffer.
A short description of data set [8]: Dissociation constant, pKa of the compound. In kind it is physicochemical.
Data set [9] is described as follows: AUC in Sprague-Dawley rat at 25 mg/kg, po QD measured on day 1. In kind it is ADME, organism-based. The note with it: in vivo. In short, it runs like this:
as §1

A short description of data set [10]: Cmax in Sprague-Dawley rat at 25 mg/kg, po QD measured on day 4. Format: ADME, organism-based. Also on record: dose 25 mg/kg, route oral. To be noted: in vivo. In short, it runs like this: as §1
Data set [11] has as its system CYP1A2. Kind of data set: Induction of CYP1A2 mRNA expression in rat hepatic microsomes at 30 mg/kg, po QD for 7 days relative to control. The note with it: read-out: FC. Format: ADME, organism-based, Liver. In short, it runs like this:
(§2)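 Male rats dosed orally once daily for 7 days. Hepatic mRNA measured by Taqman and expressed as fold induction versus control animals.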

Data set [12] relates to Rattus norvegicus. Kind of data set: Induction of CYP1A2 gene expression in po dosed rat hepatic microsomes administered po QD for 7 days. Format: ADME, organism-based, Liver. To be noted: 168 h. In short, it runs like this:
(§3)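 Rats dosed orally once daily for 7 days at 30–300 mg/kg/day, depending on compound. Hepatic AhR-panel gene mRNA (Cyp1a, Nqo1, Ephx1) measured and expressed as fold induction versus control animals.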

In data set [13] the test system is Rattus norvegicus. Kind of data set: Induction of CYP1A1 gene expression in po dosed rat hepatic microsomes administered po QD for 7 days. To be noted: 168 h. Format: ADME, organism-based, Liver. In short, it runs like this:
(§4)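 Rats received oral doses daily for 7 days: 30 and 100 mg/kg, or 30, 100 and 300 mg/kg, depending on compound. Hepatic CYP1A1 mRNA was expressed as fold induction versus control animals.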

Data set [14] has as its system Rattus norvegicus. Kind of data set: Induction of Nqo1 gene expression in rat hepatic microsomes at 30 to 300 mg/kg, po QD for 7 days. In kind it is organism-based, Liver. To be noted: 168 h. In short, it runs like this: as §3
Data set [15] deals with CYP1A1. The data set can be described thus: (§5) Induction of CYP1A1 mRNA expression in rat hepatocytes at 10 uM by Taqman analysis relative to control. Format: ADME, cell-based, Hepatocyte. To be noted: read-out: FC. In general terms: Real-time PCR tracks product formation cycle by cycle.
For data set [16], the system named is CYP1A2. Kind of data set: (§6) Induction of CYP1A2 mRNA expression in rat hepatocytes at 10 uM by Taqman analysis relative to control. In kind it is ADME, cell-based, Hepatocyte. The note with it: read-out: FC.
For data set [17], the system named is CYP1A1. The data set can be described thus: Induction of CYP1A1 gene expression in rat hepatic microsomes at 30 to 300 mg/kg, po QD for 7 days. In kind it is ADME, organism-based, Liver. The note with it: read-out: FC. In short, it runs like this:
as §4

Data set [18] concerns CYP1A1. The data set can be described thus: Induction of CYP1A1 mRNA expression in rat hepatic microsomes at 30 mg/kg, po QD for 7 days relative to control. Format: ADME, organism-based, Liver. The note with it: read-out: FC. In short, it runs like this:
as §2

Data set [19] deals with Rattus norvegicus. The data set can be described thus: Induction of Nqo1 gene expression in po dosed rat hepatic microsomes administered po QD for 7 days. Format: organism-based, Liver. The note with it: 168 h. In short, it runs like this: as §3
Data set [20] deals with T1, CYP1A2 (Homo sapiens, UniProt P05177).
T1 sequence (P05177 whole entry): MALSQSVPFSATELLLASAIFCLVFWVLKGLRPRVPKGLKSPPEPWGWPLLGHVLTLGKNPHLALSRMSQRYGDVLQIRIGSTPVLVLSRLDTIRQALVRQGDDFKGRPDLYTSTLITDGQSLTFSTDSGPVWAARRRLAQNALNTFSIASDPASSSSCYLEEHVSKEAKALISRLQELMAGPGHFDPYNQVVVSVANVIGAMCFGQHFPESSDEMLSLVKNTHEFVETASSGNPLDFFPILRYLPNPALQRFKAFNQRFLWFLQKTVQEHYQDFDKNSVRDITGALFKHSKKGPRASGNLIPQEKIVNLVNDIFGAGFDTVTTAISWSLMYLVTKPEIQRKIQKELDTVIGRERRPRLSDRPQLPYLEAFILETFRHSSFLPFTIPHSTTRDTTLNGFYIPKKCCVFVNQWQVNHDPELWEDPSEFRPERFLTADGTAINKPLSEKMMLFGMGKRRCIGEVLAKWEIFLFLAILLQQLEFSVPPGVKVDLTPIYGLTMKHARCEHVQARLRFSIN
Kind of data set: Induction of CYP1A2-mediated 7-ethoxyresorufin O-deethylase activity in human hepatocytes at 5 uM after 10 mins by fluorescence assay relative to control. Format: ADME, cell-based, Hepatocyte. To be noted: probe 7-ethoxyresorufin, read-out: FC. In short, it runs like this:
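Human hepatocytes were treated for 48 h (re-dosed at 24 h), washed, then incubated with 0.5 μM ethoxyresorufin in serum-free medium for 10 min at 37 °C. Resorufin fluorescence read at Ex 530/Em 590 nm. Rate in fluorescence units/min expressed as fold over solvent control.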

Data set [21] has as its system Rattus norvegicus. Kind of data set: Induction of Ephx1 gene expression in rat hepatic microsomes at 30 to 300 mg/kg, po QD for 7 days. Format: organism-based, Liver. The note with it: 168 h. In short, it runs like this: as §3
The subject of data set [22] is CYP1A2. Kind of data set: Induction of CYP1A2 mRNA expression in human hepatocytes at 10 uM relative to control. In kind it is ADME, cell-based, Hepatocyte. To be noted: read-out: FC.
The subject of data set [23] is Rattus norvegicus. The data set can be described thus: Induction of CYP1A2 gene expression in rat hepatic microsomes at 30 to 300 mg/kg, po QD for 7 days. Format: ADME, organism-based, Liver. To be noted: 168 h. In short, it runs like this: as §3
Data set [24] concerns Rattus norvegicus. Kind of data set: Induction of Ephx1 gene expression in po dosed rat hepatic microsomes administered po QD for 7 days. Format: organism-based, Liver. To be noted: 168 h. In short, it runs like this: as §3
Data set [25] relates to Hepatocyte. Described as §5. Format: ADME, cell-based. The note with it: 10 µM.
For data set [26], the system named is Hepatocyte. The data set is described as §6. Format: ADME, cell-based. The note with it: 10 µM.
Data set [27] deals with Rattus norvegicus. Kind of data set: Induction of CYP1A2 mRNA expression in rat hepatic microsomes at 20 mg/kg, po QD for 4 days relative to control. Format: ADME, organism-based, Liver. The note with it: microsomes, 96 h. In short, it runs like this: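 Male CD rats (226–325 g), n = 3, given test compound by oral gavage once daily for 4 days. Vehicle was 1% w/v methylcellulose aqueous suspension (3–6 mg/mL, 5 mL/kg); target dose 15–30 mg/kg. Liver from the left lateral lobe was put in RNALater, then TRIzol extraction and cDNA conversion; Cyp1a analysed on low-density arrays.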

Data set [28] deals with Rattus norvegicus. Kind of data set: Induction of CYP1A1 mRNA expression in rat hepatic microsomes at 20 mg/kg, po QD for 4 days relative to control. In kind it is ADME, organism-based, Liver. To be noted: microsomes, 96 h. In short, it runs like this: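 Male CD rats, n = 3, received the compound once daily by oral gavage for 4 days in 1% methylcellulose suspension at 5 mL/kg. At necropsy a left lateral liver lobe section was stored in RNALater on ice. Tissue was TRIzol-homogenized, RNA purified, DNased and converted to cDNA. Cyp1a1 was read on low density arrays and expressed relative to control.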

Regarding `Cc1c(-c2noc(-c3ccc(OC(C)C)c(C#N)c3)n2)ccc2c1CCN(C[C@H](O)CO)CC2`, the fold induction at 96 h with CYP1A2 [1] worked out at 2.2; in the data set with CYP1A1 [6], 215. Moreover, the AUC/dose is 38 kg·min/L with Rattus norvegicus [2] and 31 kg·min/L in the data set with Rattus norvegicus [4]. In addition, the AUC was 15600 ng·h/mL in [3] and 13200 ng·h/mL in data set [9]. Further, the highest concentration (Cmax) amounted to 730 ng/mL in data set [5] and 870 ng/mL in data set [10]. The compound also yielded a logD in data set [7] of 2.36. The same compound came in with a pKa in [8] of 8.4.
Regarding `CC(C)Oc1ccc(-c2nc(-c3cccc4c3OCCN(CCCC(=O)O)C4)no2)cc1Cl`, the fold induction at 168 h in the data set with CYP1A2 [11] amounted to 8; in the data set with CYP1A1 [17] it was 10000; in the data set with CYP1A1 [18], 75. Also, the Activity entry is “Dose-dependent effect” in the data set with Rattus norvegicus [12]; “Dose-dependent effect” in the data set on Rattus norvegicus [13]; “Toxic” in the data set on Rattus norvegicus [14]; “Dose-dependent effect” in the data set with Rattus norvegicus [19]; “Toxic” in the data set on Rattus norvegicus [21]; “Toxic” in the data set on Rattus norvegicus [23]. Also, the Activity result in the data set with Rattus norvegicus [24] is on record as “Dose-dependent effect”. In addition, the fold induction at 10 µM with CYP1A1 [15] came out at 5; in the data set on CYP1A2 [16] it was 3; in the data set with CYP1A2 [22] it was 0.6. For the same compound, on CYP1A2 [20], the fold induction at 10 min, 5 µM came to 1.1.
With `CC(C)Oc1ncc(-c2nc(-c3cccc4c3OCCNC4CCCC(=O)O)no2)cc1Cl` (stereo in doubt; 7), the “fold change (FC)” value with Hepatocyte [25] was 32; in the data set on Hepatocyte [26] it was 8; in the data set on Rattus norvegicus [27], 1; in the data set on Rattus norvegicus [28] it was 1.
